Laboratory results: ChEMBL document CHEMBL1138881, “Application of phosphoramidate ProTide technology significantly improves antiviral potency of carbocyclic adenosine derivatives” (J Med Chem, 2006)

Columns and labels:
[1] = system: Human immunodeficiency virus 1; test: Antiviral activity against HIV1 3B in MT4 cells; assay type: functional, organism-based; conditions: Human immunodeficiency virus 1, 3B
Outline: (§1)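 MT-4 cells at 4.5 × 10⁵ cells/mL were infected with 100 CCID₅₀/mL of HIV-1 or HIV-2. Viable cells were then counted after trypan blue staining, and EC₅₀ was derived from these viable-cell counts.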

MT4 = test: Cytotoxicity against MT4 cells; assay type: functional; conditions: Homo sapiens
Outline: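 Exponentially growing MT-4 cells were resuspended at 5 × 10⁵ cells/mL in RPMI 1640 with 20% FBS and 20% IL-2. They were infected with HIV-1 IIIB (100 × TCID₅₀ per well) for 1 h at 37 °C, with mock-infected cells run in parallel. The suspension was diluted 6-fold onto serially diluted compound and incubated for 5 days at 37 °C in 5% CO₂. MTS staining was read at 492 nm.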

Hepatitis B virus = test: Antiviral activity against HBV in HepG2 2.2.15 cells; assay type: functional, organism-based
Outline: (§2)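 HepG2 2.2.15 cells, which produce HBV constitutively, were seeded at 5 × 10³ per well. Drug-containing medium was replaced every other day for 9 days. Virions in the supernatant were captured on anti-HBsAg plates, and their DNA was quantified by PCR against an HBV standard curve and normalized to untreated cells. For cell growth, monolayers were ethanol-fixed and stained with bisbenzimide H33342, and fluorescence was compared with untreated cells. SI = CC₅₀/EC₅₀.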

HepG2 = test: Cytotoxicity against HepG2 2.2.15 cells; assay type: functional; conditions: Homo sapiens; outline: as §2
[2] = system: Human immunodeficiency virus 2; test: Antiviral activity against HIV2 ROD in MT4 cells; assay type: functional, organism-based; conditions: Human immunodeficiency virus 2, ROD; outline: as §1
[3] = system: Human immunodeficiency virus 1; test: Antiviral activity against HIV1 3B in CEM cells; assay type: functional, organism-based; conditions: Human immunodeficiency virus 1, 3B, CCRF-CEM
Outline: (§3)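 CEM cells at 4.5 × 10⁵ cells/mL were infected with 100 CCID₅₀/mL of HIV-1 or HIV-2. Giant-cell formation was scored microscopically. EC₅₀ was the concentration preventing syncytium formation by 50%.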

[4] = system: Human immunodeficiency virus 2; test: Antiviral activity against HIV2 ROD in CEM cells; assay type: functional, organism-based; conditions: Human immunodeficiency virus 2, ROD, CCRF-CEM; outline: as §3
CEM cells (Homo sapiens) = test: Cytotoxicity against CEM cells
Cynomolgus monkey [5] = test: Metabolic stability in cynomolgus monkey liver S9 fraction; assay type: ADME, Macaca fascicularis
Outline: (§4)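 Pooled cynomolgus S9 (liver or intestinal segments), test compound 10 µM final, 37 °C, DMSO <1% final; reaction started with NADPH 2.5 mM final. Aliquots taken at 0 (preincubation), 10, 20, 30 and 60 min, quenched with cold acetonitrile, centrifuged; supernatant parent measured by LC/MS/MS. Stability given as % remaining from pre- vs postincubation peak areas.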

Cynomolgus monkey [6] = test: Metabolic stability in cynomolgus monkey intestine S9 fraction; assay type: ADME, Macaca fascicularis; outline: as §4

| SMILES | EC50 [1] [nM] | CC50 (MT4) [µM] | EC50 (Hepatitis B virus) [nM] | CC50 (HepG2) [µM] | EC50 [2] [µM] | EC50 [3] [µM] | EC50 [4] [µM] | CC50 (CEM cells (Homo sapiens)) [µM] | Stability (Cynomolgus monkey [5]) [%] | Stability (Cynomolgus monkey [6]) [%] |
| --- | --- | --- | --- | --- | --- | --- | --- | --- | --- | --- |
| COC(=O)[C@H](Cc1ccccc1)NP(=O)(OC[C@H]1C=C[C@@H](n2cnc3c(N)ncnc32)C1)Oc1ccccc1 (some centres not stated) | 100 | 16 | 4.5 | 9 | – | – | – | – | – | – |
| COC(=O)[C@H](C)NP(=O)(OC[C@H]1CC[C@@H](n2cnc3c(N)ncnc32)C1)Oc1ccccc1 (some centres not stated) | 1800 | > 12.5 | 600 | > 2 | – | – | – | – | – | – |
| COC(=O)[C@H](C)NP(=O)(OC[C@H]1C=C[C@@H](N2C=NC3C(N)=NC=NC32)C1)Oc1ccc(C(F)(F)F)cc1 (some centres not stated) | 35 | 5.87 | < 3.2 | 0.72 | 0.046 | 0.06 | 0.06 | 6.4 | – | – |
| C[C@H](NP(=O)(OC[C@H]1C=C[C@@H](n2cnc3c(N)ncnc32)C1)Oc1ccccc1)C(=O)OCc1ccccc1 (some centres not stated) | 9 | 255 | 7.5 | 5 | – | – | – | – | 0 | 0 |
| COC(=O)[C@H](C)NP(=O)(OC[C@H]1C=C[C@@H](n2cnc3c(N)ncnc32)C1)Oc1ccc(Cl)cc1 (some centres not stated) | 9 | 2 | 3 | > 2 | 0.018 | 0.015 | 0.047 | 3.11 | – | – |
| COC(=O)[C@H](Cc1ccc(OC(C)(C)C)cc1)NP(=O)(OC[C@H]1C=C[C@@H](n2cnc3c(N)ncnc32)C1)Oc1ccccc1 (some centres not stated) | 110 | 19.8 | 26 | > 2 | 0.13 | 3 | 5.5 | 79.7 | – | – |
| COC(=O)[C@H](C)NP(=O)(OC[C@H]1C=C[C@@H](n2cnc3c(N)ncnc32)C1)Oc1cccc(C(F)(F)F)c1 (some centres not stated) | – | – | – | – | – | – | – | – | 45 | 92 |
| COC(=O)[C@H](NP(=O)(OC[C@H]1C=C[C@@H](n2cnc3c(N)ncnc32)C1)Oc1ccccc1)C(C)C (some centres not stated) | 2300 | > 16 | 600 | > 200 | 14.2 | 7.5 | 10 | 230 | – | – |
| COC(=O)[C@H](C)NP(=O)(OC[C@@H]1C=C[C@H](n2cnc3c(N)ncnc32)C1)Oc1ccccc1 (some centres not stated) | 300 | 3.7 | 4000 | 5.4 | – | – | – | – | – | – |
| COC(=O)[C@@H](Cc1ccccc1)NP(=O)(OC[C@H]1C=C[C@@H](n2cnc3c(N)ncnc32)C1)Oc1ccccc1 (some centres not stated) | 2800 | > 40 | 700 | 200 | 5.93 | 9 | 8.67 | 108 | – | – |
| COC(=O)[C@H](C)NP(=O)(OC[C@H]1C=C[C@@H](n2cnc3c(N)ncnc32)C1)Oc1ccc([N+](=O)[O-])cc1 (some centres not stated) | 120 | 10 | 7 | > 2 | 0.17 | 0.1 | 0.1 | 17.4 | – | – |
| COC(=O)C[C@@H](NP(=O)(OC[C@H]1C=C[C@@H](n2cnc3c(N)ncnc32)C1)Oc1ccccc1)C(=O)OC (some centres not stated) | 2100 | > 10 | 20 | > 2 | 3.71 | 5 | 15 | ≥ 250 | – | – |
| COC(=O)[C@@H](CC(C)C)NP(=O)(OC[C@H]1C=C[C@@H](n2cnc3c(N)ncnc32)C1)Oc1ccccc1 (some centres not stated) | < 1000 | < 16 | 130 | > 2 | 0.93 | 1.6 | 3.5 | 88.5 | – | – |
| COC(=O)[C@@H](CCSC)NP(=O)(OC[C@H]1C=C[C@@H](n2cnc3c(N)ncnc32)C1)Oc1ccccc1 (some centres not stated) | 2500 | > 25 | 220 | > 2 | 3.48 | 7.67 | 7.87 | 211 | – | – |
| COC(=O)[C@@H](Cc1c[nH]c2ccccc12)NP(=O)(OC[C@H]1C=C[C@@H](n2cnc3c(N)ncnc32)C1)Oc1ccccc1 (some centres not stated) | 13300 | > 40 | 200 | > 2 | 21.9 | 20 | 25 | 93.4 | – | – |
| Nc1ncnc2c1ncn2[C@@H]1C=C[C@H](CO)C1 | 80000 | > 100 | 980 | > 200 | – | – | – | – | – | – |
| Nc1ncnc2c1ncn2[C@H]1C=C[C@@H](CO)C1 | 15000 | > 500 | 52000 | > 200 | – | – | – | – | – | – |
| Nc1ncnc2c1ncn2[C@H]1CC[C@@H](CO)C1 | 50000 | > 125 | 33000 | > 200 | – | – | – | – | – | – |
| COC(=O)[C@@H]1CCCN1P(=O)(OC[C@H]1C=C[C@@H](n2cnc3c(N)ncnc32)C1)Oc1ccccc1 (some centres not stated) | 5280 | > 10 | 510 | > 2 | 21 | 3.5 | 7.5 | 92.1 | – | – |
| COC(=O)[C@H]1CCCN1P(=O)(OC[C@H]1C=C[C@@H](n2cnc3c(N)ncnc32)C1)Oc1ccccc1 (some centres not stated) | 117000 | 227 | > 2000 | > 2 | 105 | 110 | 105 | ≥ 250 | – | – |
| COC(=O)[C@H](C)NP(=O)(OC[C@H]1C=C[C@@H](n2cnc3c(N)ncnc32)C1)Oc1ccc(Cl)c(Cl)c1 (some centres not stated) | 77 | > 4 | 5 | > 2 | 0.076 | 0.09 | 0.11 | 13 | – | – |
| COC(=O)[C@@H](C)NP(=O)(OC[C@H]1C=C[C@@H](n2cnc3c(N)ncnc32)C1)Oc1ccccc1 (some centres not stated) | 2050 | > 100 | 26.5 | > 200 | – | – | – | – | 41 | 94 |
| CCOC(=O)[C@H](C)NP(=O)(OC[C@H]1C=C[C@@H](n2cnc3c(N)ncnc32)C1)Oc1ccccc1 (some centres not stated) | 17 | > 25 | 20 | 22 | – | – | – | – | 15 | 39 |
| Nc1ncnc2c1ncn2[C@@H]1CC[C@H](CO)C1 | > 10000 | > 10 | 61000 | > 200 | – | – | – | – | – | – |
